Here are results for 16 compounds from publication PMC10782576 (ACS infectious diseases, 2019).

“Also recorded” adds a separate entry of the source. Like-named read-outs stand apart in the source and are kept apart here.

One experiment deals with Trichomonas vaginalis. The experiment in a line: imaging-based T. vaginalis viability assay. The format is cell-based. The note with it: for EC50: Trichomonas vaginalis; for effect of oxygen level on antitrichomonal activity: aerobic, microaerophilic and anaerobic atmospheres compared; for extent of elimination of trichomonads: strict anaerobic atmosphere; for EC50 T. vaginalis: imaging assay, 17 h incubation, microaerophilic unless specified.

Experiment [1] deals with Ect1/E6E7 normal-type human ectocervical cells. The experiment in a line: mammalian cell cytotoxicity counter screen, Ect1/E6E7. The experiment is classed as cell-based. As to conditions: for Selectivity Index SIEct1: (EC50 for Ect1 cells)/(EC50 for T. vaginalis); for EC50: read-out: EC50 Ect1 Normal Cervical, Ect1/E6E7 cytotoxicity. Background: The purpose of a counterscreen is to sort out artefacts and off-target activity.

In experiment [2] the test system is Lactobacillus acidophilus. The experiment in a line: Lactobacillus acidophilus viability assay. The experiment is classed as cell-based. The note with it: for effect on growth and viability of L. acidophilus: anaerobic conditions, at the concentrations tested (Figure 8); for EC50: read-out: EC50 L. acidophilus, anaerobic, 18 h. Summed up: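 Bacteria from MRS agar colonies were suspended in MRS broth, vortexed and dispensed into 96-well plates. Test compound was added in DMSO (0.5% final). Baseline OD 600 nm was read, then plates were incubated 18 h at 37 °C under anaerobic conditions (GasPak EZ Anaerobe sachets). OD 600 nm was read again to determine change from baseline.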

For experiment [3], the system named is NIH/3T3 mouse fibroblast cells. The experiment in a line: mammalian cell cytotoxicity counter screen, NIH/3T3. The format is cell-based. The note with it: read-out: EC50 3T3 Mouse Fibroblast; NIH/3T3 cytotoxicity. Summed up: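 NIH/3T3 mouse fibroblasts were maintained in DMEM with 5% FetalClone III. Viability was read by MTT or by a Calcein AM/Hoechst 33342 live-cell-area imaging assay. For imaging, a DMSO stock (40 μM Calcein AM, 160 μM Hoechst) was diluted 1:5 in PBS and added. After 30 min, Hoechst-stained nuclei were imaged and cells were scored live or dead by green fluorescence.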

The next experiment deals with T. vaginalis infection. As to conditions: after a single course of treatment; cited from earlier work.
The mark [4] stands for this setting: 17 h, read-out: EC50 T. vaginalis.

In the case of `COC1=CC(=O)c2c(O)c3c(c(O)c2C1=O)CC(C)(O)OC3` (stereo not drawn) [compound 1, fusarubin], in the experiment on Trichomonas vaginalis (setting [4]), the EC50 (commonly the concentration giving half of the maximal effect) stood at 2.5 µM. Besides, in the experiment with Trichomonas vaginalis, the “effect of oxygen level on antitrichomonal activity” value (shortened to “effect of oxygen level”) is “decreased as oxygen was introduced” and the “extent of elimination of trichomonads” value was “partial elimination”. Also, in experiment [1], the “Selectivity Index SIEct1” value came out at 30.
As to `COC1=CC(=O)c2c(O)c(C)c(CC(C)=O)c(O)c2C1=O` [compound 2, javanicin], the EC50 with Trichomonas vaginalis (setting [4]) came to 1.3 µM. Further, in experiment [1], the “Selectivity Index SIEct1” value was 3.1.
In the case of `COC1=CC(=O)c2c(O)ccc(O)c2C1=O` [compound 9, 2-Methoxynaphthazarin], in the experiment with Trichomonas vaginalis, the “effect of oxygen level” value is on record as “decreased as oxygen was introduced” and the “extent of elimination of trichomonads” value is given as “complete elimination”.
Turning to `O=C1C(O)=C([C@H]2CC[C@H](c3ccc(Cl)cc3)CC2)C(=O)c2ccccc21` [compound 37, atovaquone, reference compound], the “Selectivity Index SIEct1” value in experiment [1] was < 0.1.
As for `COC(=O)[C@@]12Oc3cc4c(c(O)c3C(=O)C1=C(O)CC[C@@H]2O)[C@@H]1C=C[C@@]2(C4)C(=O)c3cc(C)cc(O)c3C(O)=C2C1=O` [compound 46, xanthoquinodin A1], in the experiment with Trichomonas vaginalis (read-out: average EC50 against T. vaginalis), the EC50 was 3 µM. For the same compound, the “effect of oxygen level” value in the experiment with Trichomonas vaginalis was “maintained consistent potency”. Moreover, the “Selectivity Index SIEct1” value in experiment [1] is ~ 20. In experiment [2], the “effect on growth and viability of L. acidophilus” value (from here on “effect on growth and viability”) was “near equipotent activity against T. vaginalis and L. acidophilus; also recorded: significant inhibition”.
Consider `C/C=C/[C@@H]1C=C[C@@H]2C[C@H](C)CC[C@H]2[C@]1(C)/C(O)=C1/C(=O)[C@@H](CO)N(C)C1=O` [compound 49, 5’-epiequisetin], for which the “EC50 T. vaginalis” value in the experiment on Trichomonas vaginalis is reported as “Inactive”.
As to `C/C=C/[C@@H]1C=C[C@@H]2C[C@H](C)CC[C@H]2[C@]1(C)/C(O)=C1/C(=O)N[C@@H](CO)C1=O` [compound 50, trichosetin], the figures for the EC50 in experiment [3], in experiment [1] and in experiment [2] were 30 µM, 34 µM and > 50 µM, respectively.
`CC1=C[C@H]2C[C@@H](C)CC[C@@H]2[C@@](C)(/C(O)=C2\C(=O)[C@H](CO)N(C)C2=O)[C@H]1/C=C/C=C/C[C@@H](C)O` [compound 52, 5’-epipyrrolocin A]: the “EC50 T. vaginalis” value in the experiment with Trichomonas vaginalis was “Inactive”.
In the case of `C/C=C/C=C/C1C(C)=CC2CC(C)CCC2C1(C)/C(O)=C1\C(=O)NC(CO)C1=O` (stereo not drawn) [compound 53, beauversetin], the “effect of oxygen level” value in the experiment on Trichomonas vaginalis is listed as “no statistically significant change in EC50 value”. In addition, the results for the concentration giving a half-maximal response (EC50) in experiment [3], in experiment [1] and in experiment [2] were 35 µM, 35 µM and > 50 µM, respectively. For the same compound, in experiment [2], the “effect on growth and viability” value was “no effect”.
Regarding `C/C=C/C=C/[C@H]1C(C)=C[C@H]2C[C@@H](C)CC[C@@H]2[C@@]1(C)/C(O)=C1/C(=O)N[C@@H](CO)C1=O` [compound 54, 5’-epibeauversetin], in the experiment with Trichomonas vaginalis, the “EC50 T. vaginalis” value is reported as “Inactive”.
As for `C/C=C/C=C/[C@H]1C(C)=C[C@H]2C[C@@H](C)CC[C@@H]2[C@@]1(C)/C(O)=C1\C(=O)[C@H](CO)N(C)C1=O` [compound 56, 5’-epiphomasetin], the “EC50 T. vaginalis” value with Trichomonas vaginalis was “Inactive”.
As to `Cc1ncc([N+](=O)[O-])n1CCO` [metronidazole, reference compound], the “effect of oxygen level” value in the experiment with Trichomonas vaginalis is listed as “maintained consistent potency”. Moreover, in experiment [2], the “effect on growth and viability” value is reported as “no inhibition”. The “patients cleared of the infection” value in the experiment with T. vaginalis infection is > 90%.
On to `CCS(=O)(=O)CCn1c([N+](=O)[O-])cnc1C` [tinidazole], for which the “patients cleared of the infection” value with T. vaginalis infection was > 90%.
As to equisetin [compound 48], the EC50 in experiment [3] is 100 µM; in experiment [1], 35 µM; in experiment [2] it was > 50 µM. Also, the “toxicity to / inhibition of L. acidophilus” value in experiment [2] (at concentrations up to 50 μM) was “non-toxic”.
phomasetin [compound 55]: the EC50 was 10 µM in experiment [3], 7 µM in experiment [1] and > 50 µM in experiment [2].
Turning to pyrrolocin A [compound 51], the values for the EC50 in experiment [3], in experiment [1] and in experiment [2] were 6 µM, 10 µM and > 50 µM, respectively.
